Each block holds one molecule with its values, some of them ahead of it. Active and inactive are the calls of the source. No cut-off for these calls is given here.
Experiments:
[1] = tested on: HT-29; assay: Inhibition of pan-AKT protein expression in human HT-29 cells at 4 uM incubated for 72 hrs by Western blot analysis; format: functional, cell-based
[2] = target: 182 kDa tankyrase-1-binding protein (Homo sapiens) (UniProt Q9C0C2); assay: Inhibition of TAB-182 phosphorylation in human HT-29 cells at 4 uM incubated for 72 hrs by Western blot analysis; format: cell-based
182 kDa tankyrase-1-binding protein (Homo sapiens), sequence (Q9C0C2 whole entry): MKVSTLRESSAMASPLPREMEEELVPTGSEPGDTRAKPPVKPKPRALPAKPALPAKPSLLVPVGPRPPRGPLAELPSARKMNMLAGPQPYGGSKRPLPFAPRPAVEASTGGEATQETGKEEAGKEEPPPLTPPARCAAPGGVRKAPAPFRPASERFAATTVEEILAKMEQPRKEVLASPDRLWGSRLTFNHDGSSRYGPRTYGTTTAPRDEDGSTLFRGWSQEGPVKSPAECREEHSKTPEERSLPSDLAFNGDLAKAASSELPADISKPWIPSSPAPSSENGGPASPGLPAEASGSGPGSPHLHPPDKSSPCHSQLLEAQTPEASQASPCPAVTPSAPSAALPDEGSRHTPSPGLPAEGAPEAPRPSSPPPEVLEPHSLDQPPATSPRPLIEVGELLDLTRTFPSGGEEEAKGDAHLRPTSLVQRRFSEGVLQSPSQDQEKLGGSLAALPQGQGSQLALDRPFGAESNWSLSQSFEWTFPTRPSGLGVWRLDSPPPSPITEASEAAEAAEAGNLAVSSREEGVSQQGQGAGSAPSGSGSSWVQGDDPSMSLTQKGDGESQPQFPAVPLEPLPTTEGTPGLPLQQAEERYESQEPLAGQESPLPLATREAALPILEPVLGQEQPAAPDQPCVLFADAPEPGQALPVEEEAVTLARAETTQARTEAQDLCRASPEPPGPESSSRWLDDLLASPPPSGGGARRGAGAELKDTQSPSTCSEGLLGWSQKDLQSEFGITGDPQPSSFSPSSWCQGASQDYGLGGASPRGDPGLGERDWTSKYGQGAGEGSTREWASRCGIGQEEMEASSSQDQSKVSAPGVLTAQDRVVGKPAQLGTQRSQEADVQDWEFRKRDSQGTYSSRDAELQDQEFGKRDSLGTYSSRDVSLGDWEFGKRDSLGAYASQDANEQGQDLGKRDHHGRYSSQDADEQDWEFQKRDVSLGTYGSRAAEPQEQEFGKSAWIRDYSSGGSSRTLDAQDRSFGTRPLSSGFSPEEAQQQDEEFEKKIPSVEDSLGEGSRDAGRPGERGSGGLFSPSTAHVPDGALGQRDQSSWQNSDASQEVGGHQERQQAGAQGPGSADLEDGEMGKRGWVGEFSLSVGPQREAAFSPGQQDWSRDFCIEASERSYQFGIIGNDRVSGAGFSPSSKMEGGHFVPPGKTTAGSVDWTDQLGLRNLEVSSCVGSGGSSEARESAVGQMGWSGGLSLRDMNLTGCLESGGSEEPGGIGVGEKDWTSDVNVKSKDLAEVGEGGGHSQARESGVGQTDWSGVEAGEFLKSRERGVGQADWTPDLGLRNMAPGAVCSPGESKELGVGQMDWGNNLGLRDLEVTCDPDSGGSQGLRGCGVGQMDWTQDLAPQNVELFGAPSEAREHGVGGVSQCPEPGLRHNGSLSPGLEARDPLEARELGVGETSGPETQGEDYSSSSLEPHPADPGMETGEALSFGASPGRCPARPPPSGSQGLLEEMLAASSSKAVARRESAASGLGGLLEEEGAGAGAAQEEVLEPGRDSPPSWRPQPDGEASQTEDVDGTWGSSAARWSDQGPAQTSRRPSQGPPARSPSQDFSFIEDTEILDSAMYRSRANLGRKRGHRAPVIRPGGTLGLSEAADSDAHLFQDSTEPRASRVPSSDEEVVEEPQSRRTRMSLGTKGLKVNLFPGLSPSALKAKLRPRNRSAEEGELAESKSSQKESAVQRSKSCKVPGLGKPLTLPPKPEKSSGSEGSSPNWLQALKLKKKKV

[3] = tested on: HT-29; assay: Induction of ROS generation in human HT-29 cells at 4 uM by CM-H2DCFDA fluorescent probe based flow cytometry analysis (reference value: 0.528%); format: functional
[4] = tested on: HT-29; assay: Inhibition of beta-catenin protein expression in human HT-29 cells at 4 uM incubated for 72 hrs by Western blot analysis; format: functional, cell-based
[5] = tested on: HT-29; assay: Induction of apoptosis in human HT29 cells assessed as increase in late apoptotic cells at 4 uM incubated for 24 hrs by annexin V/PI staining based flow cytometry analysis; format: functional, cell-based
Summary of the method: (§1)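 Annexin/PI double staining of HT-29 cells after 24 h exposure at 1, 2 or 4 μM. Flow cytometry gated early apoptotic, late apoptotic and necrotic populations, reported as % of cells. Comparison to untreated control used two-way ANOVA followed by Tukey's post hoc analysis.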

[6] = tested on: HT-29; assay: Induction of apoptosis in human HT29 cells assessed as increase in early apoptotic cells at 4 uM incubated for 24 hrs by annexin V/PI staining based flow cytometry analysis; format: functional, cell-based; summary of the method: as §1
[7] = tested on: HT-29; assay: Inhibition of beta-actin protein expression in human HT-29 cells at 4 uM incubated for 72 hrs by Western blot analysis; format: functional, cell-based
[8] = tested on: HT-29; assay: Inhibition of TAB-182 protein expression in human HT-29 cells at 1 uM incubated for 72 hrs by Western blot analysis; format: functional, cell-based
[9] = tested on: HT-29; assay: Inhibition of phosphorylated PI3K-p85 protein expression in human HT-29 cells at 1 uM incubated for 72 hrs by Western blot analysis; format: functional, cell-based
[10] = target: Phosphatidylinositol 3-kinase regulatory subunit alpha (Homo sapiens) (UniProt P27986); assay: Inhibition of PI3K-P85 phosphorylation in human HT-29 cells at 1 uM incubated for 72 hrs by Western blot analysis; format: cell-based
Phosphatidylinositol 3-kinase regulatory subunit alpha (Homo sapiens), sequence (P27986 whole entry): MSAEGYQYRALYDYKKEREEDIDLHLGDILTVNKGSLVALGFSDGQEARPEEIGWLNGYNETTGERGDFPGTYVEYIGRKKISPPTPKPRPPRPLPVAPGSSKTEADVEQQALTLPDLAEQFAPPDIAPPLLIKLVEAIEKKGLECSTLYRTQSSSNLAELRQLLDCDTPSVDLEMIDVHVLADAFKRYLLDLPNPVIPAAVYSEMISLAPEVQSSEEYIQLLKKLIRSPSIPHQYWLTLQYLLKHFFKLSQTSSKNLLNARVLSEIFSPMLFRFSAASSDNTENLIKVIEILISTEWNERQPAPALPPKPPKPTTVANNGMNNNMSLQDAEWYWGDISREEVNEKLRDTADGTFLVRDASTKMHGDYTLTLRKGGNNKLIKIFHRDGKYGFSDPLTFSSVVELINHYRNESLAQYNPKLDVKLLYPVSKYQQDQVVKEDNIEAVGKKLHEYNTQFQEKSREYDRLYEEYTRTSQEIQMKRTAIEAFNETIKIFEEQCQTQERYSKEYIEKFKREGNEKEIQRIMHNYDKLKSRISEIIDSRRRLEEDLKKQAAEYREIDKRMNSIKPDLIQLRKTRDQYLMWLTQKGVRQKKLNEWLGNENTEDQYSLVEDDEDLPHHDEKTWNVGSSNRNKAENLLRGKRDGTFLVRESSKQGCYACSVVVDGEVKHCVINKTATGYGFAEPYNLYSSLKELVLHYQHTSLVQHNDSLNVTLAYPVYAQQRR

[11] = tested on: HT-29; assay: Induction of cell cycle arrest in human HT-29 cells assessed as accumulation of cells at G0/G1 phase at 1 uM incubated for 24 hrs by RNase/PI staining based flow cytometry analysis (reference value: 50.206%); format: functional
[12] = tested on: HT-29; assay: Inhibition of beta-catenin protein expression in human HT-29 cells at 1 uM incubated for 72 hrs by Western blot analysis; format: functional, cell-based
[13] = tested on: HT-29; assay: Induction of mitochondrial damage in human HT-29 cells assessed as increase in monomer formation at 1 uM incubated for 24 hrs by JC-1 staining based flow cytometry analysis; format: functional, cell-based
Summary of the method: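 HT-29 cells exposed 24 h to test agent at 1, 2 or 4 μM, then stained with JC-1. Flow cytometry scored the % of cells in JC-1 aggregate versus monomer populations. Treated groups were compared with untreated control by two-way ANOVA with Tukey's post hoc test.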

[14] = target: Glycogen synthase kinase-3 beta (Homo sapiens) (UniProt P49841); assay: Inhibition of GSK3beta phosphorylation in human HT-29 cells at 1 uM incubated for 72 hrs by Western blot analysis; format: cell-based
Glycogen synthase kinase-3 beta (Homo sapiens), sequence (P49841 whole entry, looked up): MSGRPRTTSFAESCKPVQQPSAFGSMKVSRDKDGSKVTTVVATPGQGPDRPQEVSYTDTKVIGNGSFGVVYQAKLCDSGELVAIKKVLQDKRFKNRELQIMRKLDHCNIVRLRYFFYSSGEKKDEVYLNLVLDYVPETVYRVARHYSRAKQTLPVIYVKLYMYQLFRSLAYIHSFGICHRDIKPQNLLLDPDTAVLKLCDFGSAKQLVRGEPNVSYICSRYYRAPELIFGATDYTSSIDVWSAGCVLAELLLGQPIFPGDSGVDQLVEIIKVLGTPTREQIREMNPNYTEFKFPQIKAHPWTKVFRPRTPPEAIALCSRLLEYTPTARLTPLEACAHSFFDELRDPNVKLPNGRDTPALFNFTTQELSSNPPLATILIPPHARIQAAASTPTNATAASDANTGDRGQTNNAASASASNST

[15] = tested on: HT-29; assay: Downregulation of beta-catenin protein expression in human HT-29 cells at 1 uM by immunostaining based confocal microscopic analysis; format: functional, cell-based
[16] = tested on: HT-29; assay: Inhibition of pan-AKT protein expression in human HT-29 cells at 2 uM incubated for 72 hrs by Western blot analysis; format: functional, cell-based
[17] = tested on: HT-29; assay: Induction of apoptosis in human HT29 cells assessed as increase in late apoptotic cells at 2 uM incubated for 24 hrs by annexin V/PI staining based flow cytometry analysis; format: functional, cell-based; summary of the method: as §1
[18] = tested on: HT-29; assay: Induction of mitochondrial ROS generation in human HT-29 cells at 2 uM by MitoSOX red dye based flow cytometry analysis; format: functional, cell-based
Summary of the method: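 Mitochondrial superoxide in HT-29 cells was read with the mitochondria-localizing MitoSOX Red probe after treatment at 1, 2 or 4 μM. Flow cytometry histograms were acquired on 10,000 cells, and results were expressed as mean fluorescence intensity. Versus control, significance was tested by one-way ANOVA with Tukey's post hoc test.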

[19] = target: Glycogen synthase kinase-3 beta (Homo sapiens) (UniProt P49841); assay: Inhibition of GSK3beta phosphorylation in human HT-29 cells at 2 uM incubated for 72 hrs by Western blot analysis; format: cell-based
[20] = tested on: HT-29; assay: Inhibition of AXIN-2 protein expression in human HT-29 cells at 2 uM incubated for 72 hrs by Western blot analysis; format: functional, cell-based
[21] = target: Phosphatidylinositol 3-kinase regulatory subunit alpha (Homo sapiens) (UniProt P27986); assay: Inhibition of PI3K-P85 phosphorylation in human HT-29 cells at 2 uM incubated for 72 hrs by Western blot analysis; format: cell-based
[22] = tested on: HT-29; assay: Inhibition of beta-catenin protein expression in human HT-29 cells at 2 uM incubated for 72 hrs by Western blot analysis; format: functional, cell-based
[23] = tested on: HT-29; assay: Inhibition of AXIN-1 protein expression in human HT-29 cells at 2 uM incubated for 72 hrs by Western blot analysis; format: functional, cell-based
[24] = tested on: HT-29; assay: Induction of cell cycle arrest in human HT-29 cells assessed as accumulation of cells at G2/M phase at 2 uM incubated for 24 hrs by RNase/PI staining based flow cytometry analysis (reference value: 23.695 %); format: functional
[25] = tested on: HT-29; assay: Induction of cell cycle arrest in human HT-29 cells assessed as accumulation of cells at S phase at 2 uM incubated for 24 hrs by RNase/PI staining based flow cytometry analysis (reference value: 17.934 %); format: functional
[26] = tested on: HT-29; assay: Downregulation of beta-catenin protein expression in human HT-29 cells at 2 uM by immunostaining based confocal microscopic analysis; format: functional, cell-based
[27] = tested on: HT-29; assay: Inhibition of PI3K-p85 protein expression in human HT-29 cells at 2 uM incubated for 72 hrs by Western blot analysis; format: functional, cell-based

- inhibition [2]: Active
Structure (SMILES): COc1cccc(-n2c(SCCc3c[nH]c4ccccc34)nnc2-c2ccncc2)c1
- inhibition [1]: Active
- Activity [3]: 2.467%
- inhibition [4]: Active
- Activity [5]: Active
- Activity [6]: Active
- inhibition [7]: Active

- inhibition [10]: Active
- inhibition [14]: Active
Structure (SMILES): COc1ccc(-n2c(SCCc3c[nH]c4ccccc34)nnc2-c2ccncc2)cc1
- inhibition [8]: Active
- inhibition [9]: Active
- Activity [11]: 59.672%
- inhibition [12]: Active
- Activity [13]: Active
- Activity [15]: Active

- inhibition [19]: Active
- inhibition [21]: Active
Structure (SMILES): Fc1ccccc1-n1c(SCCc2c[nH]c3ccccc23)nnc1-c1ccncc1
- inhibition [16]: Active
- Activity [17]: Active
- Activity [18]: Active
- inhibition [20]: Active
- inhibition [22]: Active
- inhibition [23]: Active
- Activity [24]: 18.982%
- Activity [25]: 7.976%
- Activity [26]: Active
- inhibition [27]: Active
